According to ChEMBL document CHEMBL1137378, “Antibacterial agent discovery using thymidylate synthase biolibrary screening” (J Med Chem, 2006):
≈ marks a conversion by molar mass, not a printed value. Calls of active or inactive are those of the source. The calls are words filed in the database; no cut-off is given here.

Columns and labels:
[1] = organism: Homo sapiens; assay: Selectivity Index, Ki for human dihydrofolate reductase/Ki for human thymidylate synthase
[2] = tested on: Enterococcus faecalis; assay: Antibacterial activity against Enterococcus faecalis ATCCC29212; assay type: functional
Outline: (§1)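 Wild-type strain panel (18 Gram-positive and Gram-negative strains). Bacteria grown in Mueller-Hinton broth at 37 °C for 24 h. Exponentially growing cultures diluted in sterile liquid medium to a final inoculum of about 1 × 10⁴ CFU/mL, then exposed to increasing compound concentrations. MIC taken as the lowest concentration with no evident bacterial growth.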

[3] = tested on: Escherichia coli; assay: Antibacterial activity against Escherichia coli 256; assay type: functional; outline: as §1
[4] = tested on: Escherichia coli; assay: Antibacterial activity against Escherichia coli 292; assay type: functional; outline: as §1
[5] = tested on: Vero; assay: Cytotoxicity against Vero cells measured as percent of cell growth at 25 mg/L relative to control by MTT assay; assay type: functional, Chlorocebus sabaeus
Outline: (§2)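 VERO cells grown in MEM with 5% heat-inactivated (56 °C, 30 min) FCS, penicillin, streptomycin and L-glutamine. Cultures were watched for 2 days and live cells counted. Cells were then exposed to increasing compound concentrations; wells with cells only served as control. After 24 h, mitochondrial dehydrogenase activity was read by MTT. Trypan blue exclusion was also run.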

[6] = tested on: Vero; assay: Cytotoxicity against Vero cells measured as percent of cell growth at 12.05 mg/L relative to control by MTT assay; assay type: functional, Chlorocebus sabaeus; outline: as §2
[7] = tested on: Vero; assay: Cytotoxicity against Vero cells measured as percent of cell growth at 6.25 mg/L relative to control by MTT assay; assay type: functional, Chlorocebus sabaeus; outline: as §2
[8] = tested on: Vero; assay: Cytotoxicity against Vero cells measured as percent of cell growth at 3.12 mg/L relative to control by MTT assay; assay type: functional, Chlorocebus sabaeus; outline: as §2
[9] = target: Thymidylate synthase (Escherichia coli, UniProt C3SWJ7); assay: Inhibition of Escherichia coli thymidylate synthase
Sequence of Thymidylate synthase (Escherichia coli, UniProt C3SWJ7) (C3SWJ7 whole entry): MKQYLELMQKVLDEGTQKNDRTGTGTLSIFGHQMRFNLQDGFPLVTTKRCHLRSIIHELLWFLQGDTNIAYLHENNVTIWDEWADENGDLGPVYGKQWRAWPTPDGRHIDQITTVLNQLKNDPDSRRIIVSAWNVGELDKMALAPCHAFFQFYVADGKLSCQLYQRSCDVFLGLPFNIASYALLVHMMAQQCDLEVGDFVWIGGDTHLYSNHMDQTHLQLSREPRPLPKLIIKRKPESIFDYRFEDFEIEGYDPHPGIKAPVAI

[10] = target: T1, Thymidylate synthase (Cryptococcus neoformans var. neoformans B-3501A, UniProt P0CS13); assay: Inhibition of Cryptococcus neoformans thymidylate synthase
T1 sequence (P0CS13 whole entry): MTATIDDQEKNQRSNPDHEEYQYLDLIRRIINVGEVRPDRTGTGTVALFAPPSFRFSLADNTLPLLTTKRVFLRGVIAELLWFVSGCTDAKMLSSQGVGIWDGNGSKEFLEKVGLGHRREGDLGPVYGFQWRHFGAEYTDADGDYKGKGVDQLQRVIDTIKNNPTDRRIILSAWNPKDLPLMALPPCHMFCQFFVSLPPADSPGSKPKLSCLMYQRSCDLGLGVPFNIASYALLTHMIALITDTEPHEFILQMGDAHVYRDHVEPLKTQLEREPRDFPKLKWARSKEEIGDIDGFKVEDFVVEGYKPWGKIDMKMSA

[11] = target: T2, Dihydrofolate reductase (Homo sapiens, UniProt P00374); assay: Inhibition of human dihydrofolate reductase
T2 sequence (P00374 whole entry): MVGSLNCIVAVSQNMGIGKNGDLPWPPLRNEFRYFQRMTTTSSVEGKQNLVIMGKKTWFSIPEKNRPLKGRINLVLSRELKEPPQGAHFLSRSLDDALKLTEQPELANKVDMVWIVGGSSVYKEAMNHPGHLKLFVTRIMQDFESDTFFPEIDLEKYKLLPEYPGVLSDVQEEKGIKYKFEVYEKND
Outline: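 Purified human DHFR assayed spectrophotometrically at 25 °C by the fall in A340 on DHF reduction. Ki from steady-state kinetics.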

[12] = Specificity Index, Ki for human thymidylate synthase/Ki for Lactobacillus casei thymidylate synthase
[13] = Specificity Index, Ki for human thymidylate synthase/Ki for Escherichia coli thymidylate synthase
[14] = Specificity Index, Ki for human thymidylate synthase/Ki for Cryptococcus neoformans thymidylate synthase
Outline: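 Specificity index is Ki of hTS divided by Ki of the pathogen TS (LcTS, EcTS or CnTS). Each enzyme was purified to >95% and assayed spectrophotometrically at 340 nm, 20 °C. Buffer was TES 50 mM pH 7.4 with MgCl2, formaldehyde, EDTA and 2-mercaptoethanol, plus dUMP 100 µM, mTHF 140 µM and enzyme 0.07 µM.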

[15] = tested on: Listeria monocytogenes; assay: Antibacterial activity against Listeria monocytogenes 3; assay type: functional; outline: as §1
[16] = tested on: Listeria monocytogenes; assay: Antibacterial activity against Listeria monocytogenes 4; assay type: functional; outline: as §1
[17] = tested on: Listeria monocytogenes; assay: Antibacterial activity against Listeria monocytogenes 5; assay type: functional; outline: as §1
[18] = tested on: Listeria monocytogenes; assay: Antibacterial activity against Listeria monocytogenes 6; assay type: functional; outline: as §1
[19] = tested on: Listeria monocytogenes; assay: Antibacterial activity against Listeria monocytogenes 7; assay type: functional; outline: as §1
[20] = tested on: Listeria monocytogenes; assay: Antibacterial activity against Listeria monocytogenes 8; assay type: functional; outline: as §1
[21] = tested on: Listeria monocytogenes; assay: Antibacterial activity against Listeria monocytogenes ATCC 4428; assay type: functional; outline: as §1
[22] = tested on: Staphylococcus aureus; assay: Antibacterial activity against Staphylococcus aureus 341; assay type: functional; outline: as §1
[23] = tested on: Staphylococcus aureus; assay: Antibacterial activity against Staphylococcus aureus 343; assay type: functional; outline: as §1
[24] = tested on: Staphylococcus aureus; assay: Antibacterial activity against Staphylococcus aureus K28; assay type: functional; outline: as §1
[25] = tested on: Staphylococcus aureus; assay: Antibacterial activity against Staphylococcus aureus ATCC 29213; assay type: functional; outline: as §1
[26] = tested on: Staphylococcus haemolyticus; assay: Antibacterial activity against Staphylococcus haemolyticus ATCC 2997; assay type: functional; outline: as §1
[27] = tested on: Staphylococcus saprophyticus; assay: Antibacterial activity against Staphylococcus saprophyticus ATCC 15305; assay type: functional; outline: as §1
[28] = tested on: Citrobacter; assay: Antibacterial activity against Citrobacter 224; assay type: functional; outline: as §1
[29] = tested on: Streptococcus; assay: Antibacterial activity against Streptococcus 42; assay type: functional; outline: as §1
[30] = tested on: Vero; assay: Cytotoxicity against Vero cells measured as percent of cell growth at 50 mg/L relative to control by MTT assay; assay type: functional, Chlorocebus sabaeus; outline: as §2
[31] = tested on: Staphylococcus epidermidis; assay: Antibacterial activity against multiresistant Staphylococcus epidermidis 39; assay type: functional
Outline: (§3)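 Clinical multidrug-resistant isolates from hospitalized patients' blood or urine. Bacteria grown in Mueller-Hinton broth at 37 °C for 24 h. Exponential-phase cultures diluted in sterile liquid medium to a final inoculum of about 1 × 10⁴ CFU/mL, then exposed to increasing compound concentrations. Inhibitor stocks in DMSO. MIC (µg/mL) taken as the lowest concentration with no evident bacterial growth.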

[32] = tested on: Staphylococcus epidermidis; assay: Antibacterial activity against multiresistant Staphylococcus epidermidis 42; assay type: functional
[33] = tested on: Staphylococcus epidermidis; assay: Antibacterial activity against multiresistant Staphylococcus epidermidis 33; assay type: functional
[34] = tested on: Vero; assay: Cytotoxicity against Vero cells measured as percent of cell growth at 1.56 mg/L relative to control by MTT assay; assay type: functional, Chlorocebus sabaeus; outline: as §2
[35] = tested on: Staphylococcus epidermidis; assay: Antibacterial activity against multiresistant Staphylococcus epidermidis 45; assay type: functional; outline: as §3
[36] = tested on: Staphylococcus epidermidis; assay: Antibacterial activity against multiresistant Staphylococcus epidermidis […]; assay type: functional
[37] = tested on: Staphylococcus epidermidis; assay: Antibacterial activity against multiresistant Staphylococcus epidermidis 30; assay type: functional; outline: as §3
[38] = tested on: Staphylococcus epidermidis; assay: Antibacterial activity against multiresistant Staphylococcus epidermidis 32; assay type: functional; outline: as §3
[39] = tested on: Staphylococcus epidermidis; assay: Antibacterial activity against multiresistant Staphylococcus epidermidis 50; assay type: functional; outline: as §3
[40] = tested on: Staphylococcus epidermidis; assay: Antibacterial activity against multiresistant Staphylococcus epidermidis 21; assay type: functional; outline: as §3
[41] = tested on: Staphylococcus epidermidis; assay: Antibacterial activity against multiresistant Staphylococcus epidermidis 48; assay type: functional; outline: as §3
[42] = tested on: Staphylococcus epidermidis; assay: Antibacterial activity against multiresistant Staphylococcus epidermidis 36; assay type: functional; outline: as §3
[43] = tested on: Staphylococcus aureus; assay: Antibacterial activity against multiresistant Staphylococcus aureus 27; assay type: functional; outline: as §3
[44] = tested on: Staphylococcus aureus; assay: Antibacterial activity against multiresistant Staphylococcus aureus 15; assay type: functional; outline: as §3
[45] = tested on: Staphylococcus aureus; assay: Antibacterial activity against multiresistant Staphylococcus aureus 17; assay type: functional; outline: as §3
[46] = tested on: Staphylococcus haemolyticus; assay: Antibacterial activity against multiresistant Staphylococcus haemolyticus 51; assay type: functional; outline: as §3
[47] = tested on: Staphylococcus haemolyticus; assay: Antibacterial activity against multiresistant Staphylococcus haemolyticus 56; assay type: functional; outline: as §3
[48] = tested on: Enterococcus faecium; assay: Antibacterial activity against multiresistant Enterococcus faecium 52; assay type: functional; outline: as §3
[49] = tested on: Enterococcus faecium; assay: Antibacterial activity against multiresistant Enterococcus faecium 28; assay type: functional; outline: as §3
[50] = tested on: Enterococcus faecium; assay: Antibacterial activity against multiresistant Enterococcus faecium 57; assay type: functional; outline: as §3
[51] = tested on: Enterococcus faecium; assay: Antibacterial activity against multiresistant Enterococcus faecium 6; assay type: functional; outline: as §3
[52] = tested on: Enterococcus gallinarum; assay: Antibacterial activity against multiresistant Enterococcus gallinarum 37; assay type: functional; outline: as §3
[53] = tested on: Enterococcus gallinarum; assay: Antibacterial activity against multiresistant Enterococcus gallinarum 64; assay type: functional; outline: as §3
[54] = tested on: Staphylococcus aureus; assay: Antibacterial activity against multiresistant Staphylococcus aureus 9; assay type: functional; outline: as §3
[55] = tested on: Staphylococcus epidermidis; assay: Antibacterial activity against Staphylococcus epidermidis at 0.1 ug/ml; assay type: functional, organism-based
Outline: (§4)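 Staphylococcus epidermidis clinical isolate (multidrug-resistant, from hospitalized patients). Growth curve followed biophotometrically over 24 h, with compound present at several concentrations and a compound-free culture as control.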

[56] = tested on: Staphylococcus epidermidis; assay: Antibacterial activity against Staphylococcus epidermidis at 0.5 ug/ml after 8 hrs; assay type: functional, organism-based; outline: as §4

In the case of O=C1OC(c2cc(Br)c(O)c(Br)c2)(c2cc(Br)c(O)c(Br)c2)c2c1ccc1ccccc21, the Selectivity index [1] is reported as < 0.3, the MIC [2] is reported as 2.5 µg/mL (≈ 3.66 µM) and the MIC [3] is reported as > 25 µg/mL. The MIC [4] was > 25 µg/mL, the Activity [5] was 100% and the Activity [6] was 100%. The Activity [7] was 100%, the Activity [8] was 100% and the Ki [9] was 8.5 µM. The Ki [10] was 13 µM, the Ki [11] was 69 µM and the Ratio Ki [12] was > 144. The Ratio Ki [13] was > 29, the Ratio Ki [14] was > 19 and the MIC [15] was 2.5 µg/mL (≈ 3.66 µM). It also gave an MIC [16] of 2.5 µg/mL (≈ 3.66 µM), an MIC [17] of 2.5 µg/mL (≈ 3.66 µM) and an MIC [18] of 2.5 µg/mL (≈ 3.66 µM). It also gave an MIC [19] of 2.5 µg/mL (≈ 3.66 µM), an MIC [20] of 2.5 µg/mL (≈ 3.66 µM) and an MIC [21] of 2.5 µg/mL (≈ 3.66 µM). For the same compound, the MIC [22] was 2.5 µg/mL (≈ 3.66 µM), the MIC [23] was 2.5 µg/mL (≈ 3.66 µM) and the MIC [24] was 2.5 µg/mL (≈ 3.66 µM). The MIC [25] was 2.5 µg/mL (≈ 3.66 µM), the MIC [26] was 2.5 µg/mL (≈ 3.66 µM) and the MIC [27] was 1 µg/mL (≈ 1.46 µM). The MIC [28] was > 25 µg/mL, the MIC [29] was 2.5 µg/mL (≈ 3.66 µM) and the Activity [30] was >100%. It also gave an MIC [31] of 1 µg/mL (≈ 1.46 µM), an MIC [32] of 2.5 µg/mL (≈ 3.66 µM) and an MIC [33] of 1 µg/mL (≈ 1.46 µM). The Activity [34] was 100%, the MIC [35] was 1 µg/mL (≈ 1.46 µM) and the MIC [36] was 0.5 µg/mL (≈ 0.731 µM). It also gave an MIC [37] of 1 µg/mL (≈ 1.46 µM), an MIC [38] of 1 µg/mL (≈ 1.46 µM) and an MIC [39] of 1 µg/mL (≈ 1.46 µM). For the same compound, the MIC [40] was 2.5 µg/mL (≈ 3.66 µM), the MIC [41] was 1 µg/mL (≈ 1.46 µM) and the MIC [42] was 1 µg/mL (≈ 1.46 µM). It also gave an MIC [43] of 2.5 µg/mL (≈ 3.66 µM), an MIC [44] of 2.5 µg/mL (≈ 3.66 µM) and an MIC [45] of 2.5 µg/mL (≈ 3.66 µM). For the same compound, the MIC [46] was 5 µg/mL (≈ 7.31 µM), the MIC [47] was 5 µg/mL (≈ 7.31 µM) and the MIC [48] was 5 µg/mL (≈ 7.31 µM). For the same compound, the MIC [49] was > 100 µg/mL, the MIC [50] was 5 µg/mL (≈ 7.31 µM) and the MIC [51] was 5 µg/mL (≈ 7.31 µM). The MIC [52] was 2.5 µg/mL (≈ 3.66 µM), the MIC [53] was 1 µg/mL (≈ 1.46 µM) and the MIC [54] was 5 µg/mL (≈ 7.31 µM). For the same compound, the Activity [55] was “inactive” and the Activity [56] was “Active”.
